ABCB1 inh – human ABCB1 inhibition, ABCG2 as counter-screen; inhibition, % at 6.6 µM; P08183; CCRF-Adr cells, JC-1 efflux, flow cytometry; AID 1326; 0.067% of 190,000 active; in the data active = inhibition above about 40%;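 also: higher value means more JC-1 retained so stronger ABCB1 efflux block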
MEKK2 mut-MEK5 – signal of MEK5 binding to mutant human MEKK2 PB1 domain | bead flow cytometry, Alexa488-MEK5 binding to MEKK2 mutant | percent response, % at 10 µM | 0.35% of 290,000 active | AID 1530; in the data active = percent response above about 24%, passing the limit was not always enough
MEKK2wt PB1 HTS – raises or lowers MEK5 binding to wildtype human MEKK2 PB1 domain | Q9Y2U5 | bead flow cytometry, Alexa488-MEK5 binding to MEKK2 WT; actives lie on both sides | binding response (% of control), % at 10 µM | 1.1% of 290,000 active; in the data active = binding response below about 67% or above about 130%
MEKK3 PB1 HTS – raises or lowers MEK5 binding to the human MEKK3 PB1 domain. bead-based flow cytometry, Alexa488-MEK5 binding to MEKK3; actives lie on both sides; 0 = blocked by unlabeled MEK5, 100 = vehicle. binding response (% of control), % at 10 µM. 1.4% of 290,000 active;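 active = binding response more than 3 SD above or below the average of its plate-row segment, actives on both sides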;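 also: Alexa488 bead fluorescence after subtracting the streptavidin-only scavenger bead signal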
ABCG2 block – inhibitors of human ABCG2 transporter, ABCB1 counter-screen; Q9UNQ0; IgMXP3 cells, JC-1 efflux, flow cytometry; inhibition, % at 6.6 µM; 0.1% of 190,000 active; AID 1325;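 active = inhibition above 80%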
Target sequence (Q9UNQ0 whole entry, looked up): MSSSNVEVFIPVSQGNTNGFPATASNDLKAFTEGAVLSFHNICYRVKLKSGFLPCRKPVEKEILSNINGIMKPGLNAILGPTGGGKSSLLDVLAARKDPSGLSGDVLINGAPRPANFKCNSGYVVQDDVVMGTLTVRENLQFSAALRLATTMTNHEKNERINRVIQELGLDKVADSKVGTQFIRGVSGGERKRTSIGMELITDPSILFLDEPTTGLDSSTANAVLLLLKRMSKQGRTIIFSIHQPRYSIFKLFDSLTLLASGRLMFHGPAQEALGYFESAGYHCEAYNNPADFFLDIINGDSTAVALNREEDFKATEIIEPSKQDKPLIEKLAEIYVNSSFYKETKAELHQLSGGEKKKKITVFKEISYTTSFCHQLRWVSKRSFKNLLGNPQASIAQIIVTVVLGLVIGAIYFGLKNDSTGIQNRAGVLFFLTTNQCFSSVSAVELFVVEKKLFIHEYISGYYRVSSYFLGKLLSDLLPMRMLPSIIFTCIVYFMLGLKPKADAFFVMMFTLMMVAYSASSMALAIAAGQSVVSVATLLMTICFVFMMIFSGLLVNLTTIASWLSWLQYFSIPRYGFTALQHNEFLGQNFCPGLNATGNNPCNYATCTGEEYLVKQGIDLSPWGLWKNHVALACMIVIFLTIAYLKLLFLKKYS
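System: two drug-resistant human cell lines, ABCG2 and ABCB1; controls: nicardipine high and DMSO low controls; times: 10 min exposure at 25 °C with rotation, no wash; detection: flow cytometry of retained JC-1 fluorescence; read-out basis: percent efflux inhibition, scaled nicardipine 100% to DMSO 0%; doses: one concentration, 6.6 µM final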
MEKK2wt confirm – raises or lowers MEK5 binding to wildtype human MEKK2, retest; shares compounds with MEKK3 PB1 HTS; bead flow cytometry, Alexa488-MEK5 binding to MEKK2 WT; actives lie on both sides; binding response (% of control), % at 10 µM; 2.4% of 5,900 active; AID 1892; in the data active = binding response below about 16% or above about 210%; inactive = in between
MEKK2mut confirm – signal of MEK5 binding to mutant human MEKK2, retest; shares compounds with MEKK3 PB1 HTS; percent response, % at 10 µM; 2% of 5,900 active; bead flow cytometry, Alexa488-MEK5 binding to MEKK2 mutant; AID 1893; in the data active = percent response mostly above about 71%, no sharp cut-off; inactive = mostly below about 38%;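 also: higher means compound restores mutant binding toward wildtype level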
MEKK3 confirm – MEKK3-MEK5 PB1 inhibition, single concentration confirmation | shares compounds with MEKK3 PB1 HTS | 1.8% of 5,900 active | binding response (% of control), % at 10 µM | bead flow cytometry, Alexa488-MEK5 binding to MEKK3; hits give low values;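 active = binding response below 72% of control, or above a set upper limit, though filed actives all read lower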;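 also: lower values mean stronger disruption of MEK5 binding to MEKK3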
Numbers stand for hits; - = inactive; . = no result given; [ ] = another dose, or the depositor's remark. Most compounds without a hit are left out; they make up all but 2.3% or so of the library.

SMILES | ABCB1 inh | MEKK2 mut-MEK5 | MEKK2wt PB1 HTS | MEKK3 PB1 HTS | ABCG2 block | MEKK2wt confirm | MEKK2mut confirm | MEKK3 confirm
CCC1(C)Cc2c(C#N)c(N)sc(=S)c2CO1 (configuration not stated) | - | - | 60.0[inhibitor] | - | - | - | - | -
Cn1nnnc1SCC(=O)N1CCCc2ccccc21 | - | - | - | - | - | . | . | .
CC(Sc1nc2ccccc2o1)C(=O)O (configuration not stated) | - | - | -39[inhibitor] | -3.0[inhibitor] | - | - | - | -
CC(C)N(C(=O)CN1CCC(c2nc3ccccc3[nH]2)CC1)C(C)C | . | - | - | - | . | . | . | .
Cn1c(N)c(C(=O)CSc2nnc(-c3ccccc3F)n2N)c(=O)n(C)c1=O | . | - | - | 47.0[inhibitor] | . | - | - | -
COc1cccc(NC(=O)N2CCCC2C(=O)NCc2ccc(Cl)cc2)c1 (configuration not stated) | . | - | - | - | . | . | . | .
Cc1nnc2c3ccccc3c(-c3ccccc3)nn12 | . | - | - | - | . | . | . | .
CCOc1ccc(NC(=S)N2CCCC2)cc1 | . | - | - | - | . | . | . | .
Cc1ccnc(NS(=O)(=O)c2ccc(NC(=O)c3ccc(Br)o3)cc2)n1 | - | - | - | 130.0 | - | - | - | -
COC(=O)CSC1=C(C#N)C(c2ccccc2)CC(=O)N1 (configuration not stated) | - | - | -2.0[inhibitor] | 2.0[inhibitor] | - | - | - | -
COc1ccc(N2C(=O)CCC2(C#N)c2ccc(Br)cc2)cc1 (configuration not stated) | - | - | - | 49[inhibitor] | - | - | - | -
CC1CCCN(C2(O)C(=O)Nc3ccc(Cl)cc32)C1 (configuration not stated) | . | - | - | - | . | . | . | .
COC(=O)C(Cc1ccc(O)cc1)NC(=O)c1ccc2c(c1)OCCO2 (configuration not stated) | . | - | - | - | . | . | . | .
OCc1nnc2c3ccccc3c(-c3ccccc3)nn12 | - | - | - | 122 | - | - | - | -
N#Cc1cc([N+](=O)[O-])cnc1NCC(O)CO (configuration not stated) | - | - | 2.0[inhibitor] | 2.0[inhibitor] | - | - | - | -
COc1ccc(-c2noc(C(C)NC(=O)c3ccco3)n2)cc1OC (configuration not stated) | . | - | - | - | . | . | . | .
CC1CCCCC1NC(=O)CO/N=C/c1ccccc1OC(F)F (configuration not stated) | - | - | - | 71[inhibitor] | - | - | - | -
CC(C)(C)c1ccc(OCC(O)CN(CCO)CC(O)Cn2ccc3ccccc32)cc1 (configuration not stated) | - | - | - | 133 | - | - | - | -
O=C(CSc1n[nH]c(=O)n1Cc1ccco1)c1ccc(F)cc1 | . | - | - | 131 | . | - | - | -
COc1ccc2c(c1)nc(CN1CCN(CCO)CC1)n2C | . | 32 | - | - | . | - | - | -
O=C(Cc1c[nH]c2ccccc12)N/N=C/c1ccc(F)cc1 | - | - | - | 139 | - | - | - | -
Clc1ccc(-n2c(SCc3nc4ccccc4[nH]3)nnc2-c2ccncc2)cc1 | - | - | - | - | - | . | . | .
NS(=O)(=O)c1ccc(-c2ccc(/C=C3\SC(=S)N(C4CCS(=O)(=O)C4)C3=O)o2)cc1 (configuration not stated) | . | - | 56[inhibitor] | - | . | - | - | -
Cc1ccccc1-n1c(SCc2c(C)noc2C)nnc1-c1ccncc1 | - | - | - | - | - | . | . | .
CCN(CC)CCC(c1ccc(N(C)C)cc1)c1c(OC)cc(OC)c2ccc(=O)oc12 (configuration not stated) | . | - | - | - | . | . | . | .
SMILES | ABCB1 inh | MEKK2 mut-MEK5 | MEKK2wt PB1 HTS | MEKK3 PB1 HTS | ABCG2 block | MEKK2wt confirm | MEKK2mut confirm | MEKK3 confirm
CC(C(=O)N1CCc2ccccc21)N1CCN(c2cccc(C(F)(F)F)c2)CC1 (configuration not stated) | . | - | - | - | . | . | . | .
COc1ccc(N(CC(=O)NCCSCc2ccco2)S(=O)(=O)c2ccccc2)cc1Cl | . | - | - | - | . | . | . | .
O=C(CSc1nnc(-c2ccccc2)o1)c1ccc2c(c1)OCCO2 | - | - | - | 80[inhibitor] | - | - | - | -
O=C1c2ccccc2S(=O)(=O)c2cc(N3CCN(c4ccccc4)CC3)ccc21 | . | - | - | - | . | . | . | .
COC(=O)CSc1nc(-c2ccccc2)cc(-c2ccco2)c1C#N | - | - | - | 125 | - | - | - | -
O=C(Nc1ccccn1)C1(c2cccs2)CCOCC1 | - | - | - | - | - | . | . | .
CCCc1ccc(OCc2ccc(C(=O)N3CCCC3)o2)cc1 | . | - | - | - | . | . | . | .
c1ccc(-c2cc(NCCN3CCCCC3)c3ccccc3n2)cc1 | . | - | 139.0 | - | . | - | - | -
N=c1c2c(-c3ccccc3)c(-c3ccccc3)n(Cc3ccco3)c2ncn1CCCN1CCOCC1 | - | - | 149 | - | - | - | - | -
CCOC(=O)C1CCN(C(=O)CCS(=O)(=O)c2ccc3c(c2)CCN3C(C)=O)CC1 | - | - | - | 126 | - | - | - | -
Cc1coc2c1c(C)cc1oc(=O)c(CC(=O)N[C@@H](C)C(=O)O)c(C)c12 | . | - | - | - | . | . | . | .
CN(C(=S)Nc1ccc(SC(F)F)cc1)c1ccc(O)cc1 | - | - | - | 133 | - | - | - | -
Cc1ccccc1SCC(=O)NCCCn1ccnc1 | . | - | - | - | . | . | . | .
CCCN(CCC)CCNC(=O)c1cc2c(-c3ccccc3F)nn(C)c2s1 | . | - | - | - | . | . | . | .
Cc1cc(NC(=O)CSc2nnnn2-c2ccc(C)c(Cl)c2)no1 | . | - | - | - | . | . | . | .
COC(=O)CCC(=O)OC1(C)C(=O)C=C2C=C(C3CC3)N(C3CCCC3)C=C2C1=O (configuration not stated) | . | - | 149 | - | . | - | - | -
O=c1ccc2c(-c3ccccc3)c3ccc(O)cc3oc-2c1 | . | - | - | - | . | . | . | .
Cc1nn2c(N)csc2nc1=O | - | - | 69[inhibitor] | 62[inhibitor] | - | - | - | 51
O=C(C1CCCO1)N1CCN(C(=S)Nc2ccc(F)cc2)CC1 (configuration not stated) | - | - | - | - | - | . | . | .
CN1CCN(C(=O)CN(C)S(=O)(=O)c2ccc(F)cc2)CC1 | . | - | - | - | . | . | . | .
COc1ccccc1NS(=O)(=O)c1cc(NC(=O)CCC(=O)c2cccs2)ccc1Cl | - | - | - | 147 | - | - | - | -

Source: PubChem BioAssay (NMMLSC)
